Activity calls are given as the source filed them. No cut-off for these calls is given here.
Tests used:
Mu-type opioid receptor [1] = target: T1, Mu-type opioid receptor (Homo sapiens, UniProt P35372); assay: Displacement of [3H]diprenorphine from human mu opioid receptor expressed in CHO cells; format: cell-based
Nociceptin receptor [2] = target: T2, Nociceptin receptor (Homo sapiens, UniProt P41146); assay: Displacement of [125I][Tyr14]nociceptin from human cloned NOP receptor expressed in CHO cells; format: cell-based
T2 sequence (P41146 whole entry): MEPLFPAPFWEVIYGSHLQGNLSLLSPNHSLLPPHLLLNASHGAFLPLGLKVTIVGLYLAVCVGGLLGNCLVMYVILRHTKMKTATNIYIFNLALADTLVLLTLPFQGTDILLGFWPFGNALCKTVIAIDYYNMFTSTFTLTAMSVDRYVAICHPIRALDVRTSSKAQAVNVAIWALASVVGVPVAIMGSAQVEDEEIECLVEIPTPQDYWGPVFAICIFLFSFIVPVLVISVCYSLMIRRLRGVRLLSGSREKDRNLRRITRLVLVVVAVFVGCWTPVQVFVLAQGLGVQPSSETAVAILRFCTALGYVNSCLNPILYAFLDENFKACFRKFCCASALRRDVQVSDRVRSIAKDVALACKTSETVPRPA

Mu-type opioid receptor [3] = target: T1, Mu-type opioid receptor; assay: Agonist activity at human mu opioid assessed as stimulation of GDP-induced [35S]GTPgammaS binding; format: functional
In short: (§1)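 Functional agonism measured as enhancement of [35S]GTPγS binding in the presence of GDP, using membranes from cells transfected with the receptor. Values are means of 2–3 experiments.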

Nociceptin receptor [4] = target: T2, Nociceptin receptor; assay: Agonist activity at human NOP assessed as stimulation of GDP-induced [35S]GTPgammaS binding; format: functional; in short: as §1
Mu-type opioid receptor [5] = target: T1, Mu-type opioid receptor; assay: Binding affinity to human mu opioid assessed as stimulation of GDP-induced [35S]GTPgammaS binding at 10 uM; format: functional
In short: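 Agonist function read as enhancement of [35S]GTPγS binding to receptor-expressing membranes in the presence of GDP. Percent stimulation is given at 10 µM test compound. Values are means of at least 2–3 experiments.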

Nociceptin receptor [6] = target: T2, Nociceptin receptor; assay: Agonist activity at human NOP assessed as stimulation of GDP-induced [35S]GTPgammaS binding at 10 uM; format: functional
In short: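 Functional agonism measured as enhancement of [35S]GTPγS binding in the presence of GDP, using membranes from cells transfected with the receptor. […] Values are means of 2–3 experiments.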

[7] = target: T3, Nuclear receptor subfamily 1 group I member 2 (Homo sapiens, UniProt O75469); assay: Activity at human PXR assessed as induction of CYP3A4 activity in human hepatocytes at 1 uM relative to rifampicin; format: cell-based, Hepatocyte
T3 sequence (O75469 whole entry): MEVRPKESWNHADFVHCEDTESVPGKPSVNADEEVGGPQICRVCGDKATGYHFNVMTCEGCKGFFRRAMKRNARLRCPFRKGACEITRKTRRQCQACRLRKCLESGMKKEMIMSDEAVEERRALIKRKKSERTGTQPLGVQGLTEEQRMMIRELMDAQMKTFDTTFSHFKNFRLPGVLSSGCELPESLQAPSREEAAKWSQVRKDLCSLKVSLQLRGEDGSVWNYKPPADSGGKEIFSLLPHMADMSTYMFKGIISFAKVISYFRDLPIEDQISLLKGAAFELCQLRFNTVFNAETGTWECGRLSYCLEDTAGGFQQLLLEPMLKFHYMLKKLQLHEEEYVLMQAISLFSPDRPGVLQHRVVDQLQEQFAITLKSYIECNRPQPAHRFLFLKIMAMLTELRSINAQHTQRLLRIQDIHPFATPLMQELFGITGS

Rattus norvegicus [8] = assay: Anxiolytic activity in po dosed CD rats assessed as suppression of conditioned paw licking administered twice per day for 14 days measured after 2 hrs of last dose; format: functional
Cavia porcellus [9] = species: Cavia porcellus; assay: Anxiolytic activity in Dunkin-Hartley guinea pig pup assessed as reduction in number of vocalization produced due to separation measured after 2 hrs; format: functional
Cavia porcellus [10] = assay: Antitussive activity against capsaicin-induced cough in po dosed Hartley guinea pig model after 2 hrs in presence naltrexone; format: functional, organism-based
[11] = target: Kappa-type opioid receptor (Homo sapiens, UniProt P41145); assay: Displacement of [3H]diprenorphine from human kappa opioid receptor expressed in CHO cells; format: cell-based
Chain of Kappa-type opioid receptor (P41145 whole entry): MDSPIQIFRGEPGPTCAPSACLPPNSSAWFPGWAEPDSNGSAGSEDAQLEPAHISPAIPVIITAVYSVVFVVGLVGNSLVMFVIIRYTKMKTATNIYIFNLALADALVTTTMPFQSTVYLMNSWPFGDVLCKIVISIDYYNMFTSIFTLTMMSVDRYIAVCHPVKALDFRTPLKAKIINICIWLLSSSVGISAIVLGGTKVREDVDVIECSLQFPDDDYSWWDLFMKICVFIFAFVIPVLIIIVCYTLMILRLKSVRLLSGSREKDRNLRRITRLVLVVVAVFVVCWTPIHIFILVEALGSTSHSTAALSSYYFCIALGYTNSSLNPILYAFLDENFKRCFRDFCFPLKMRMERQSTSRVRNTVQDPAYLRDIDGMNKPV

Cavia porcellus [12] = assay: Antitussive activity against capsaicin-induced cough in po dosed Hartley guinea pig model after 2 hrs in presence J113397; format: functional, organism-based
Cavia porcellus [13] = assay: Antitussive activity against capsaicin-induced cough in po dosed Hartley guinea pig model after 2 hrs; format: functional
Cavia porcellus [14] = assay: Antitussive activity against capsaicin-induced cough in po dosed Hartley guinea pig model after 2 hrs in presence naloxone; format: functional, organism-based
[15] = target: Delta-type opioid receptor (Homo sapiens, UniProt P41143); assay: Displacement of [3H]diprenorphine from human delta opioid receptor expressed in CHO cells; format: cell-based
Chain of Delta-type opioid receptor (P41143 whole entry): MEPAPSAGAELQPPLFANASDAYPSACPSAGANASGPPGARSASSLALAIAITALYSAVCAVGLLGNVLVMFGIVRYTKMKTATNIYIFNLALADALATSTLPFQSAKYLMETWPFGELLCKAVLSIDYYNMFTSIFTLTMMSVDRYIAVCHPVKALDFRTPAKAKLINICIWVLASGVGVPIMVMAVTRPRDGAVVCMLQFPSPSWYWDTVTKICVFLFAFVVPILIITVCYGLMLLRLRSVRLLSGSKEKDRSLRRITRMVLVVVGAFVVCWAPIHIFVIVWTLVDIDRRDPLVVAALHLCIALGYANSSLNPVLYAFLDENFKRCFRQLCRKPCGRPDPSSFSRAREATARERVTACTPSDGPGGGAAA

[16] = AUC (0 to 24 hrs) in rat at 3 mg/kg, po; format: ADME, organism-based; design: time < 24 hr, dose 3 mg/kg, route oral; settings: plasma
[17] = Cmax in rat at 3 mg/kg, po; format: ADME, organism-based; design: dose 3 mg/kg, route oral; settings: in vivo
[18] = Half life in rat at 3 mg/kg, po; format: ADME, organism-based; design: dose 3 mg/kg, route oral; settings: in vivo
Rattus norvegicus [19] = assay: Volume of distribution at steady state in rat at 3 mg/kg, po; format: ADME, organism-based; design: dose 3 mg/kg, route oral; settings: in vivo
[20] = Oral bioavailability in rat at 3 mg/kg; format: ADME, organism-based; settings: in vivo
[21] = Clearance in rat at 3 mg/kg, po; format: ADME, organism-based; design: dose 3 mg/kg, route oral; settings: in vivo

T1 sequence (P35372 whole entry): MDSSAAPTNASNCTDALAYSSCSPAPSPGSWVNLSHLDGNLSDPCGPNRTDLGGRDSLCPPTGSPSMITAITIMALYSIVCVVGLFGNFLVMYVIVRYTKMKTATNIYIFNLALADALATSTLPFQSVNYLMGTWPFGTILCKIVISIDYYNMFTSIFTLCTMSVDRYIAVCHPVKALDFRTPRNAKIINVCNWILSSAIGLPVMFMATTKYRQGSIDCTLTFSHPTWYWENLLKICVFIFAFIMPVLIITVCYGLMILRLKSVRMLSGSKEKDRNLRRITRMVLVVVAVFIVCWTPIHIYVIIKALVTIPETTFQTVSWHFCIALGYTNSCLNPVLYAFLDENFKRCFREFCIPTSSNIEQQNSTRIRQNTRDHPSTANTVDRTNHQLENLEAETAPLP

## O=C(O)C1(c2ccccc2)CC2CCC(C1)N2C(c1ccccc1Cl)c1ccccc1Cl (stereo not drawn)
Mu-type opioid receptor [1]
  Ki: 123 nM
Nociceptin receptor [2]
  Ki: 3 nM

## Cc1ccnc(C2(O)CC3CCC(C2)N3C(c2ccccc2Cl)c2ccc(C)cc2Cl)c1 (stereo not drawn)
Mu-type opioid receptor [1]
  Ki: 708 nM
Nociceptin receptor [2]
  Ki: 7.3 nM

## Cc1ccc(C(c2ccccc2Cl)N2C3CCC2CC(O)(c2cccc(F)c2)C3)c(Cl)c1 (stereo not drawn)
Mu-type opioid receptor [3]
  EC50: 894 nM
Mu-type opioid receptor [1]
  Ki: 57 nM
Nociceptin receptor [4]
  EC50: 16 nM
Nociceptin receptor [2]
  Ki: 2.7 nM

## Cc1ccc(C(c2ccccc2Cl)N2C3CCC2CC(O)(c2ccncn2)C3)c(Cl)c1 (stereo not drawn)
Mu-type opioid receptor [3]
  EC50: 1690 nM
Mu-type opioid receptor [1]
  Ki: 535 nM
Nociceptin receptor [4]
  EC50: 50 nM
Nociceptin receptor [2]
  Ki: 5.2 nM

## C[C@H]1CN(C(c2ccccc2)c2ccccc2)CC[C@@]1(O)c1ccccc1
Nociceptin receptor [2]
  Ki: 1570 nM

## OC1(c2cccnn2)CC2CCC(C1)N2C(c1ccccc1Cl)c1ccccc1Cl (stereo in doubt; 11c)
Mu-type opioid receptor [1]
  Ki: 470 nM
Nociceptin receptor [2]
  Ki: 10 nM

## NC1(c2ccccc2)CC2CCC(C1)N2C(c1ccccc1Cl)c1ccccc1Cl (stereo not drawn)
Mu-type opioid receptor [3]
  EC50: 4520 nM
Mu-type opioid receptor [1]
  Ki: 458 nM
Nociceptin receptor [4]
  EC50: 76 nM
Nociceptin receptor [2]
  Ki: 4 nM

## O=C(NC1(c2ccccc2)CC2CCC(C1)N2C(c1ccccc1Cl)c1ccccc1Cl)C1CC1 (stereo not drawn)
Mu-type opioid receptor [1]
  Ki: 996 nM
Nociceptin receptor [4]
  EC50: 35 nM
Mu-type opioid receptor [5]
  Activity: 25%
Nociceptin receptor [2]
  Ki: 11 nM

## C[C@@H]1CN(C(c2ccccc2)c2ccccc2)CC[C@@]1(O)c1ccccc1
Nociceptin receptor [6]
  Activity: 70%
Mu-type opioid receptor [1]
  Ki: 738 nM
Nociceptin receptor [2]
  Ki: 142 nM

## CC(O)CNC(=O)C1(c2ccccc2)CC2CCC(C1)N2C(c1ccccc1Cl)c1ccccc1Cl (stereo not drawn)
[7]
  Ratio: 2.38
Mu-type opioid receptor [1]
  Ki: 57 nM
Nociceptin receptor [2]
  Ki: 11 nM

## OC1(c2cccnc2)CC2CCC(C1)N2C(c1ccccc1Cl)c1ccccc1Cl (stereo not drawn)
Mu-type opioid receptor [1]
  Ki: 42 nM
Nociceptin receptor [2]
  Ki: 3 nM

## Cc1ccc(C(c2ccccc2Cl)N2C3CCC2CC(O)(CCCO)C3)c(Cl)c1 (stereo not drawn)
Mu-type opioid receptor [1]
  Ki: 306 nM
Nociceptin receptor [2]
  Ki: 7.4 nM

## NC(=O)c1ccc(C2(C(N)=O)CC3CCC(C2)N3C(c2ccccc2Cl)c2ccccc2Cl)cc1 (stereo not drawn)
[7]
  Ratio: 0.05
Nociceptin receptor [2]
  Ki: 678 nM

## OC1(c2cncs2)CC2CCC(C1)N2C(c1ccccc1Cl)c1ccccc1Cl (stereo in doubt; 11b)
Mu-type opioid receptor [1]
  Ki: 1490 nM
Nociceptin receptor [2]
  Ki: 19 nM

## OC1CC2CCC(C1)N2C(c1ccccc1Cl)c1ccccc1Cl (stereo in doubt; 11a)
Nociceptin receptor [2]
  Ki: 198 nM

## OC1(c2ccccc2)CC2CCC(C1)N2C(c1ccccc1Cl)c1ccccc1Cl (stereo not drawn)
Rattus norvegicus [8]
  ED50: 1.4 mg/kg
Cavia porcellus [9]
  ED50: 0.4 mg/kg
Cavia porcellus [10]
  Activity: Active
[11]
  Ki: 109 nM
Cavia porcellus [12]
  Activity: inactive
Cavia porcellus [13]
  ED50: 0.4 mg/kg
Cavia porcellus [14]
  Activity: Active
Mu-type opioid receptor [3]
  EC50: 337 nM
Mu-type opioid receptor [1]
  Ki: 22 nM
[15]
  Ki: 3140 nM
Nociceptin receptor [2]
  Ki: 3.4 nM

## NC(=O)C1(c2ccc(F)cc2)CC2CCC(C1)N2C(c1ccccc1Cl)c1ccccc1Cl (stereo not drawn)
[16]
  AUC(0-t) at 24 h: 1.27 µM·h
[17]
  Cmax: 250 nM
Rattus norvegicus [8]
  ED50: 2.7 mg/kg
[18]
  half-life: 1.8 h
Cavia porcellus [9]
  ED50: 0.2 mg/kg
[11]
  Ki: 752 nM
[7]
  Ratio: 0.27
Cavia porcellus [13]
  ED50: 0.03 mg/kg
Mu-type opioid receptor [3]
  EC50: 947 nM
Rattus norvegicus [19]
  Vdss: 1.8 L/kg
Mu-type opioid receptor [1]
  Ki: 126 nM
[20]
  bioavailability: 45%
[21]
  CL/F: 33 mL/min/kg
Nociceptin receptor [4]
  EC50: 14 nM
[15]
  Ki: 1040 nM
Nociceptin receptor [2]
  Ki: 16 nM

## Cc1ccc(C(c2ccccc2Cl)N2C3CCC2CC(O)(C2=NCCCN2)C3)c(Cl)c1 (stereo not drawn)
Mu-type opioid receptor [1]
  Ki: 622 nM
Nociceptin receptor [4]
  EC50: 62 nM
Mu-type opioid receptor [5]
  Activity: 29%
Nociceptin receptor [2]
  Ki: 3 nM

## CC(C)NC(=O)C1(c2ccccc2)CC2CCC(C1)N2C(c1ccccc1Cl)c1ccccc1Cl (stereo not drawn)
[7]
  Ratio: 2.21
Mu-type opioid receptor [1]
  Ki: 333 nM
Nociceptin receptor [2]
  Ki: 10 nM

## NC(=O)C1(c2ccc(Cl)cc2)CC2CCC(C1)N2C(c1ccccc1Cl)c1ccccc1Cl (stereo not drawn)
[7]
  Ratio: 0.05
Mu-type opioid receptor [1]
  Ki: 55 nM
Nociceptin receptor [2]
  Ki: 31 nM

## OCC1(c2ccccc2)CC2CCC(C1)N2C(c1ccccc1Cl)c1ccccc1Cl (stereo not drawn)
Mu-type opioid receptor [3]
  EC50: 2140 nM
Mu-type opioid receptor [1]
  Ki: 627 nM
Nociceptin receptor [4]
  EC50: 136 nM
Nociceptin receptor [2]
  Ki: 6 nM

## O/N=C/C1(c2ccccc2)CC2CCC(C1)N2C(c1ccccc1Cl)c1ccccc1Cl (stereo not drawn)
Mu-type opioid receptor [1]
  Ki: 601 nM
Nociceptin receptor [4]
  EC50: 107 nM
Mu-type opioid receptor [5]
  Activity: 29%
Nociceptin receptor [2]
  Ki: 20 nM

Reference: ChEMBL document CHEMBL1138606, “The discovery of tropane derivatives as nociceptin receptor ligands for the management of cough and anxiety” (Bioorg Med Chem Lett, 2009)
